“Also recorded” adds a separate entry of the source.
Legend:
MAGL = molecular target: T1, MAGL (Mus musculus, UniProt O35678); assay: 2-AG substrate assay in mouse brain proteomes; type: biochemical
T1 sequence (O35678 1-303): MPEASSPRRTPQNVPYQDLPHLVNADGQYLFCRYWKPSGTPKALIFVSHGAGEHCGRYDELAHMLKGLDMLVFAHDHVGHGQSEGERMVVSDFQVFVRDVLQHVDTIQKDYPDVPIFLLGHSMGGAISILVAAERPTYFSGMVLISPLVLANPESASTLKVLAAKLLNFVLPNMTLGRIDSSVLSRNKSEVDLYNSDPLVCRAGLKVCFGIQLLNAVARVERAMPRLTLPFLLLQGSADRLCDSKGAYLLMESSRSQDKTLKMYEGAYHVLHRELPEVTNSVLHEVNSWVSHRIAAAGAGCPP

FAAH [1] = molecular target: T2, FAAH (Rattus norvegicus, UniProt P97612); assay: competitive ABPP, rat brain membrane proteome; type: biochemical
T2 sequence (P97612 1-579): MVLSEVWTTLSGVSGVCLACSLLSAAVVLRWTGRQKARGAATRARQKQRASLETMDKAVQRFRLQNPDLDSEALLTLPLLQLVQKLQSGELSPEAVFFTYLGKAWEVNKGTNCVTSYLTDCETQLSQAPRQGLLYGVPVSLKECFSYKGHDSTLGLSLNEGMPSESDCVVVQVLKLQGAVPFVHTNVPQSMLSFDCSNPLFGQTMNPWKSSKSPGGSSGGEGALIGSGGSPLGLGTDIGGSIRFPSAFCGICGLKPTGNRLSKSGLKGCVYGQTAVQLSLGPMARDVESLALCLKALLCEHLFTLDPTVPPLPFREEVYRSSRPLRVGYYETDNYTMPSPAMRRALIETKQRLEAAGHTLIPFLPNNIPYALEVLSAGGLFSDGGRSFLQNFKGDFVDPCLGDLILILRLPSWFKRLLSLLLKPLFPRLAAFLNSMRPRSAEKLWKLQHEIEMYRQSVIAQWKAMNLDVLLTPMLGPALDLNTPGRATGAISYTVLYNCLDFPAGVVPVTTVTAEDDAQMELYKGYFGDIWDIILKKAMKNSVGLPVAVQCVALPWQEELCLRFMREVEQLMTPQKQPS
Procedure, shortened: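 Rat brain proteome pre-treated with test compound, then labelled with the serine hydrolase-directed fluorophosphonate-rhodamine (FP-Rh) activity-based probe. Proteins separated by SDS-PAGE and detected by in-gel fluorescence scanning. Inhibition scored as loss of FP-Rh labelling of the FAAH band. IC50 calculated from the gel-based ABPP data.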

FAAH [2] = molecular target: T3, FAAH (Mus musculus, UniProt O08914); assay: AEA hydrolytic activity of brain tissue from treated mice; type: in vivo; details: KML29-treated mice, 1–40 mg kg^−1 p.o.
T3 sequence (O08914 1-579): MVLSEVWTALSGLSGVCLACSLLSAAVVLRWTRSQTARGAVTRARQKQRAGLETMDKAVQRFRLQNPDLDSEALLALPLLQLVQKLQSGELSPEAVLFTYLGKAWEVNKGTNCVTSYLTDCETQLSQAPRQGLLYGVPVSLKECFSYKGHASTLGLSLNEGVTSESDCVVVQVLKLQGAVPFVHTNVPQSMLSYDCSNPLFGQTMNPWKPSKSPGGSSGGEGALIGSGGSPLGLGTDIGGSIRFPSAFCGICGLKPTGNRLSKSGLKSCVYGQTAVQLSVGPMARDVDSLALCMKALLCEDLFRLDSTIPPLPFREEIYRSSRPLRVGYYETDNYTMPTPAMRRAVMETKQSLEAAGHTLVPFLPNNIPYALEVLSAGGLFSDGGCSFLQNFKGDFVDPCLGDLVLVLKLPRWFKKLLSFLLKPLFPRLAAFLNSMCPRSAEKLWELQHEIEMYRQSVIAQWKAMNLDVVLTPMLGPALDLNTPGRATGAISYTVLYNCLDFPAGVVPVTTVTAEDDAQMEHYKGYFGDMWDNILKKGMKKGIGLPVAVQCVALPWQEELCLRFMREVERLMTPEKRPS
Procedure, shortened: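 C57Bl/6 mice were dosed orally with the test compound (1–40 mg kg−1) or vehicle. The compound was dissolved in PEG by prolonged sonication and mild heating. Mice were killed after 4 h. Brain was analysed for 2-AG, AA, AEA, PEA and OEA, and brain proteomes for residual AEA and 2-AG hydrolysis (substrate assay). n = 3 mice/group, means ± SEM, compared with vehicle-treated mice.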

ABHD6 = molecular target: T4, ABHD6 (Rattus norvegicus, UniProt Q5XI64); assay: competitive ABPP, rat brain membrane proteome; type: biochemical; details: rat brain serine hydrolase activities, full ABPP gel
T4 sequence (Q5XI64 1-337): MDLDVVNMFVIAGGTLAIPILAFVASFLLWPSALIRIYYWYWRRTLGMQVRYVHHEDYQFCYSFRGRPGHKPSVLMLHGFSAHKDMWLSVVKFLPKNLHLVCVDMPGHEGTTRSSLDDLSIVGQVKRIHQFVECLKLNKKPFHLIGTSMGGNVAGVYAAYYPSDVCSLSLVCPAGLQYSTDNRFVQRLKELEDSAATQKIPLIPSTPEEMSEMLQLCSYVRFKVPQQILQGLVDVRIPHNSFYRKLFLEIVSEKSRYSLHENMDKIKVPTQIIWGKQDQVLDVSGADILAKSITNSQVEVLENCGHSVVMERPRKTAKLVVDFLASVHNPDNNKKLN
Procedure, shortened: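 Brain (mouse or rat) or mouse lung proteomes were preincubated with the test compound, then treated with the serine hydrolase probe FP-Rh. Samples were separated by SDS-PAGE and read by in-gel fluorescence scanning. Inhibition was taken as reduced FP-Rh labelling of MAGL, ABHD6, FAAH or CES bands, and IC50 values were calculated from quantified gel bands. Three independent experiments.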

[3] = dissolution in dosing vehicle; type: physicochemical
Procedure, shortened: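 Test compound was dissolved with prolonged sonication and mild heating. Vehicle was PEG for oral dosing, or saline:emulphor:ethanol (18:1:1) for i.p. dosing.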

FAAH [4] = molecular target: T2, FAAH; assay: competitive ABPP of brain from KML29-treated rats; type: in vivo; details: Wistar rats, 1–40 mg kg^−1 i.p., 4 h
Procedure, shortened: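 Wistar rats were injected i.p. with the test compound (1–40 mg kg−1) or vehicle. Vehicle was saline:emulphor:ethanol 18:1:1, with prolonged sonication and mild heating to dissolve. Rats were killed at 4 h. Brain, liver, lung and spleen proteomes were labelled with FP-Rh, separated by SDS-PAGE and scanned for in-gel fluorescence. Inhibition was scored as reduced probe labelling. n = 3 rats/group.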

With O=C(OC(C(F)(F)F)C(F)(F)F)N1CCC(C(O)(c2ccc3c(c2)OCO3)c2ccc3c(c2)OCO3)CC1 [KML29] the “inhibition of 2-AG hydrolysis” value (MAGL) was “potent inhibitor of 2-AG hydrolysis”, the “FAAH inhibition / cross-reactivity (gel-based ABPP)” value (FAAH [1]; rat brain proteome) was “no detectable cross-reactivity; also recorded: No inhibition of FAAH was detected” and the IC50 (FAAH [1]; read-out: IC50 (95% CI), rat FAAH, competitive ABPP, rat brain membrane proteome) was over 50 µM. For the same compound, the “residual FAAH activity in brain proteomes (substrate assay)” value (FAAH [2]) was “lack of any effect on FAAH”, the “concentrations with inhibition of ABHD6” value (ABHD6) was over 1 µM and the “dissolution in vehicles for p.o. (PEG) or i.p. [saline:emulphor:ethanol (18:1:1)] administration” value [3] was “Prolonged sonication and mild heating were also required”. The “cross-reactivity with brain FAAH” value (FAAH [4]) was “without any detectable cross-reactivity”.
